According to ChEMBL document CHEMBL4177753, “Structural Modification of Natural Product Ganomycin I Leading to Discovery of a α-Glucosidase and HMG-CoA Reductase Dual Inhibitor Improving Obesity and Metabolic Dysfunction in Vivo” (J Med Chem, 2018):
Active and inactive are the calls of the source.

Tests used:
Mus musculus [1] = assay: Hypolipidemic activity in antibiotic-treated ob/ob mouse assessed as decrease in hepatic free fatty acid levels at 3 mg/kg administered daily via oral gavage for 3 weeks; format: functional, organism-based
In short: (§1)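 Male ob/ob mice pretreated three weeks with ampicillin (1 g/L), vancomycin, neomycin, gentamycin and erythromycin. Groups of n = 8 given 3.0 mg/kg/day orally in soybean vehicle versus vehicle. Plasma and hepatic lipids, fasting glucose, OGTT (glucose 2 g/kg after overnight fast) and HbA1c measured.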

[2] = Chemical stability of the compound at 0.4 mg/ml at room temperature after 3 weeks by HPLC method; format: physicochemical; conditions: 504 h
Mus musculus [3] = assay: Toxicity in C57BL/6J mouse assessed as effect on free diet blood glucose levels at 30 mg/kg administered daily via oral gavage for 3 months; format: organism-based; conditions: in vivo
In short: (§2)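 Long-term safety study in C57BL/6J mice, 20 male and 20 female, sorted by gender, blood glucose and body weight into four groups (n = 10 each). Treated groups of each sex got 30.0 mg/kg daily by oral gavage in soybean vehicle. Vehicle groups got an equal volume of soybean. Dosing ran three months, with behavior, survival, body weight, blood glucose, liver function and organ coefficients recorded.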

Mus musculus [4] = assay: Hypolipidemic activity in ob/ob mouse assessed as decrease in plasma triglyceride levels administered daily via oral gavage for 31 days; format: functional, organism-based
Gammaproteobacteria = assay: Decrease in Gammaproteobacteria levels in cecum of ob/ob mouse at 1 to 3 mg/kg administered daily via oral gavage for 31 days by 16S rRNA gene high-throughput sequencing method; format: functional, organism-based
In short: (§3)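 Male ob/ob mice dosed daily by gavage at 1.0 or 3.0 mg/kg, compared with vehicle group. DNA extracted from about 150 mg caecum contents. 16S rRNA V3–V4 region amplified and sequenced on Illumina HiSeq PE250. Community compared by NMDS/MRPP; discriminant taxa identified by LEfSe.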

Selenomonas = assay: Decrease in Selenomonas levels in cecum of ob/ob mouse at 3 mg/kg administered daily via oral gavage for 31 days by 16S rRNA gene high-throughput sequencing method; format: functional, organism-based; in short: as §3
Lachnospiraceae [5] = assay: Increase in Lachnospiraceae levels in cecum of ob/ob mouse at 1 to 3 mg/kg administered daily via oral gavage for 31 days by 16S rRNA gene high-throughput sequencing method; format: functional, organism-based
In short: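 Caecum contents (about 150 mg) from ob/ob mice given 1.0 or 3.0 mg/kg by gavage; DNA extracted, 16S rRNA gene V3-V4 region amplified and sequenced on Illumina HiSeq PE250; community compared with vehicle group by NMDS/MRPP and LEfSe.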

Mus musculus [6] = assay: Hypolipidemic activity in ob/ob mouse assessed as decrease in plasma LDL-C levels at 3 mg/kg administered daily via oral gavage for 31 days relative to vehicle-treated control; format: functional; set-up: scale not given: the % may be the effect or the level left
Mus musculus [7] = assay: Hypolipidemic activity in ob/ob mouse assessed as decrease in macrosteatosis at 3 mg/kg administered daily via oral gavage for 31 days by hematoxylin-eosin staining-based microscopic method; format: functional, organism-based
In short: (§4)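 Male ob/ob mice dosed by gavage (soybean vehicle); liver and abdominal white adipose tissue fixed in 10% formaldehyde-PBS pH 7.4, paraffin-embedded, sectioned, stained with H&E, Oil Red O or sirius red, and examined by light microscopy.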

Mus musculus [8] = assay: Hypolipidemic activity in C57BL/6J DIO mouse assessed as decrease in serum total cholesterol levels at 0.3 to 3 mg/kg administered daily via oral gavage for 5 weeks; format: functional, organism-based
In short: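 High-fat-diet male C57BL/6J mice, n = 8 per group, daily gavage at 0.3–3.0 mg/kg in soybean vehicle for 5 weeks. Serum total cholesterol, triglycerides and free fatty acids measured.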

Mus musculus [9] = assay: Antifibrotic activity in ob/ob mouse assessed as decrease in TGF-beta1 expression in liver at 3 mg/kg administered daily via oral gavage for 31 days by immunohistochemical staining-based microscopic method; format: functional, organism-based
Mus musculus [10] = assay: Hypoglycemic activity in antibiotic-treated ob/ob mouse assessed as decrease in fasting blood glucose levels at 3 mg/kg administered daily via oral gavage for 3 weeks; format: functional, organism-based; in short: as §1
[11] = AUC (0 to infinity) in Sprague-Dawley rat at 2 mg/kg, po; format: ADME, organism-based; set-up: dose 2 mg/kg, route oral, time infinity; conditions: in vivo
In short: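 Male Sprague-Dawley rats (n = 6, 0.21–0.23 kg), single oral dose 2.0 mg/kg. Orbital blood sampled 0–16 h into heparinized tubes. Plasma was protein-precipitated with methanol, with internal standard added. Quantified by UPLC-ESI(+)-QTOF-MS in SIM mode on a C18 column with a methanol/0.3% formic acid water gradient. Linear range 0.54–107 ng/ml.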

Mus musculus [12] = assay: Hypolipidemic activity in antibiotic-treated ob/ob mouse assessed as decrease in hepatic total cholesterol levels at 3 mg/kg administered daily via oral gavage for 3 weeks; format: functional, organism-based; in short: as §1
Lachnospiraceae [13] = assay: Increase in Lachnospiraceae levels in cecum of ob/ob mouse assessed as increase in level of gut butyrate at 3 mg/kg administered daily via oral gavage for 31 days by GC-MS analysis; format: functional, organism-based
In short: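 Feces collected from ob/ob mice after 3.0 mg/kg gavage treatment; samples lyophilized, ground, 40 mg powder extracted with 1 mL MeOH, sonicated, centrifuged; supernatant analysed for short-chain fatty acids by GC-MS.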

Mus musculus [14] = assay: Decrease in nitrate levels in ob/ob mouse colonic lumen at 3 mg/kg administered daily via oral gavage for 31 days by Griess assay; format: functional, organism-based
In short: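 Male ob/ob mice dosed daily by gavage in soybean vehicle. Nitrate measured in intestinal contents by Griess assay.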

Mus musculus [15] = assay: Hypolipidemic activity in ob/ob mouse assessed as decrease in size of adipocytes in white adipose tissue at 3 mg/kg administered daily via oral gavage for 31 days by hematoxylin-eosin staining-based microscopic method; format: functional, organism-based; in short: as §4
Mus musculus [16] = assay: Hypolipidemic activity in ob/ob mouse assessed as decrease in hepatocyte ballooning at 3 mg/kg administered daily via oral gavage for 31 days by oil red O staining-based microscopic method; format: functional, organism-based; in short: as §4
Oscillibacter = assay: Decrease in Oscillibacter levels in cecum of ob/ob mouse at 3 mg/kg administered daily via oral gavage for 31 days by 16S rRNA gene high-throughput sequencing method; format: functional, organism-based; in short: as §3
Mus musculus [17] = assay: Toxicity in C57BL/6J mouse assessed as effect on organ coefficients at 30 mg/kg administered daily via oral gavage for 3 months; format: organism-based; conditions: in vivo; in short: as §2
Mus musculus [18] = assay: Hypolipidemic activity in antibiotic-treated ob/ob mouse assessed as decrease in plasma LDL-C levels at 3 mg/kg administered daily via oral gavage for 3 weeks; format: functional, organism-based; in short: as §1
Mus musculus [19] = assay: Toxicity in C57BL/6J mouse assessed as effect on body weight at 30 mg/kg administered daily via oral gavage for 3 months; format: organism-based; conditions: in vivo; in short: as §2
Mus musculus [20] = assay: Hypolipidemic activity in ob/ob mouse assessed as decrease in liver free fatty acid levels at 0.3 to 3 mg/kg administered daily via oral gavage for 31 days; format: functional, organism-based
Mus musculus [21] = assay: Downregulation of Nos2 mRNA expression in ob/ob mouse ileum at 3 mg/kg administered daily via oral gavage for 31 days by RNA-seq analysis; format: functional, organism-based
Mus musculus [22] = assay: Hypoglycemic activity in ob/ob mouse assessed as decrease in blood glucose AUC at 0.3 to 3 mg/kg administered daily via oral gavage for 27 days by ITT; format: functional, organism-based
In short: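 Male ob/ob or high-fat-diet C57BL/6J mice dosed daily by gavage at 0.3–3.0 mg/kg. OGTT: glucose 2 g/kg orally after overnight fast. ITT: insulin 0.6 U/kg i.p. after 4 h fast. Glucometer readings at 0, 40, 80 and 120 min; AUC computed from the curves.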

CC(C)=CCC/C(C)=C/CCC1=C[C@H](c2ccc(C(C)(C)C)cc2)OC1=O
active: Activity (Mus musculus [4]) Dose-dependent effect | Activity (Gammaproteobacteria) | Activity (Selenomonas) | Activity (Lachnospiraceae [5]) | Activity (Mus musculus [7]) | Activity (Mus musculus [8]) | Activity (Mus musculus [9]) | Activity (Lachnospiraceae [13]) | Activity (Mus musculus [14]) | Activity (Mus musculus [15]) | Activity (Mus musculus [16]) | Activity (Oscillibacter) | Activity (Mus musculus [20]) | Activity (Mus musculus [21]) | Activity (Mus musculus [22])
51%: Activity (Mus musculus [6])
Non-Toxic: Activity (Mus musculus [3]) | Activity (Mus musculus [17]) | Activity (Mus musculus [19])
Stable: Stability [2]
inactive: Activity (Mus musculus [1]) | Activity (Mus musculus [10]) | Activity (Mus musculus [12]) | Activity (Mus musculus [18])
280 ng·h/mL: AUC(0-inf) [11]
